In publication PMC10925246 (bioRxiv, 2024):
Ends that are not written are not given here.

Tests used:
P. aeruginosa PA14 [1] = type: cell-based, Pseudomonas aeruginosa; conditions: for minimum inhibitory concentration (MIC): PA14, CFU assay
P. aeruginosa PA14 [2] = experiment: Polyamine toxicity for PA14; type: cell-based, Pseudomonas aeruginosa; conditions: 10^6 cfu/ml PA14, 30 mOsm/l, alamarBlue; n = 3 experiments
[3] = system: ^14C-spermidine uptake by PA14; experiment: Polyamine transport assay; type: cell-based, Pseudomonas aeruginosa; conditions: 10 and 25 µM, 45 min 35°C pretreatment, n = 3 experiments
Method in brief: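 PA14 (0.8×10^8 cfu in 100 µl dilute phosphate saline) was pre-incubated 45 min at 35°C with or without 10 or 25 µM test peptide. Cells were then given 1 µl of 10 mM [1,4-14C]spermidine stock (0.1 mCi/ml) for 15 min at 35°C. Pellets were washed four times with phosphate-buffered saline and counted by liquid scintillation, last wash also counted. Molecules per cell were estimated from a spermidine standard curve.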

[4] = system: PA14 pathogenesis in C. elegans N2; experiment: C. elegans - PA14 liquid infection; type: in vivo, Caenorhabditis elegans; conditions: SYTOX Orange uptake of dead worms
Method in brief: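 Young adult worms (raised from L1 on NGM with E. coli OP50 at room temperature, washed off in M9, pelleted 1200×g 2 min) were placed ~50 per well in 150 µl 90% M9/10% LB. They were incubated aerobically with an equal volume of PA14, feoB/potH/yaiW transposon mutants, or OP50, diluted to 10^7 cfu/ml and pre-treated with 50 µM test peptide for 5 h at 35°C. After 3 days, equal volume 6 µM SYTOX Orange was added; imaged next day, transmitted and 535/610 nm fluorescence.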

P. aeruginosa PA14 [5] = experiment: N-104 resistance assay over 30 generations; type: cell-based, Pseudomonas aeruginosa; conditions: through 30 generations, sub-MIC and MIC exposure; n = 2 experiments
[6] = system: PA14 feoB, potH and yaiW transposon mutants; experiment: CFU killing assay of PA14 transposon mutants; type: cell-based, Pseudomonas aeruginosa; conditions: 10^6 cfu/ml, 30 mOsm/l; n = 3 experiments
Method in brief: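 Suspensions were exposed to test peptide or left untreated ~8 h at 35°C. 2 µl were spotted on LB agar, with or without selective antibiotic, incubated overnight at 37°C and imaged; n = 3 experiments.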

FeoB = type: binding, P. aeruginosa PAO1; conditions: overnight 4°C, 0.15 M NaCl; eluted with 0.5 and 1 M KCl, not 0.3 M KCl; n = 3 experiments
Method in brief: (§1)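 Cys-extended test peptide (2 mg) was coupled to SulfoLink resin in 50 mM Tris pH 8.5, 5 mM EDTA, 3 h room temperature. His-tagged transporter was Ni-Sepharose purified (4 h, 4°C; imidazole elution) and applied to the column; the flowthrough was collected. Columns were washed with 10 mM HEPES, 0.05% dodecyl-maltoside, 0.15 M KCl, then step-eluted with 0.3, 0.5, 1.0 M KCl. Unboiled fractions went to 4–20% SDS-PAGE and anti-His (1 µg/ml, overnight 4°C) western with IRDye secondary.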

PotH = molecular target: T1, PotH (Escherichia coli, UniProt P31135); type: binding, E. coli; conditions: overnight 4°C, 0.15 M NaCl; eluted with 0.5 and 1 M KCl, not 0.3 M KCl; n = 3 experiments
T1 sequence (P31135 1-317): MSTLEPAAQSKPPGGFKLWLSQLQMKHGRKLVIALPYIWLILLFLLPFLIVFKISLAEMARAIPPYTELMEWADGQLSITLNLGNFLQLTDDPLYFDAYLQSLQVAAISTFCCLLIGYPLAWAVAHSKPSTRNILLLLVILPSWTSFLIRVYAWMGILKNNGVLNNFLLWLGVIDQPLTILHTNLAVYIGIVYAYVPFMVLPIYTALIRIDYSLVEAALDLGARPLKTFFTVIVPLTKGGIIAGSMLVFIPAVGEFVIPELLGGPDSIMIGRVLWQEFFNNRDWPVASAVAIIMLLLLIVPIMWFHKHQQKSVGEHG
Method in brief: as §1

thrombin = thrombin (Homo sapiens, UniProt P00734); experiment: N-104 affinity column screen of human tears, thrombin western blot; type: binding; conditions: pooled human basal tears, 5 hours 4°C, KCl elution, anti-thrombin western blot
Method in brief: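 Basal tears were collected 5 min on Schirmer strips after 0.5% proparacaine, eluted at 4°C in phosphate-buffered saline and pooled (170 µl). The pool was diluted fivefold with protease inhibitors, agarose-precleared, and split by protein between test-peptide and control-peptide columns for 5 h at 4°C. Elution was 0.3/0.5/1.0 M KCl; the 0.5 M eluate went to MS (human UniProt search). Unboiled fractions: 4–20% SDS-PAGE, polyclonal anti-thrombin 1 µg/ml overnight 4°C, LI-COR detection.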

[7] = Solubility of synthetic loop peptides in solvents; type: physicochemical; conditions: lyophilized synthetic peptide, acetylated and amidated
Method in brief: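 Synthetic outer-loop peptides were N-acetylated and C-amidated, ≥95% HPLC purity, and stored lyophilized at −80°C. Each was […] as required before competition binding at 0–250 µM.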

## NCCCCNCCCN [spermidine]
P. aeruginosa PA14 [1]; PA14, 5 µM N-104 plus polyamine at or below 100 µM, n = 3 experiments
  effect of exogenous polyamine on N-104 bactericidal activity: inhibited N-104 bactericidal activity in a concentration-dependent manner
P. aeruginosa PA14 [2]
  concentrations toxic for PA14: greater than 100 µM

## Ac-AKAGKGMHGGVPGG-NH2 [N-80/C-25]
[3]
  effect on ^14C-spermidine uptake: almost similar inhibitory effect

## Ac-AQKLLKKFSLLKPWA [N-104]
P. aeruginosa PA14 [1]; two osmolalities (30 and 300 mOsm/l)
  dependence of PA14 killing efficacy on osmolarity: efficacy diminishes as osmolarity increases
[4]
  effect of peptide alone on C. elegans: no apparent effect
P. aeruginosa PA14 [5]
  development of resistance of PA14: No stable resistance
[6]
  killing of PA14 transposon mutant lacking YaiW: partially resistant
FeoB
  binding of His tagged FeoB to column immobilized peptide: high affinity ligation
PotH
  binding of His tagged PotH to column immobilized peptide: high affinity ligation
thrombin
  capture of thrombin from human tears by column immobilized peptide: binds

## Ac-AQKLLKKFSLSKPWA [N-104:L115S]
P. aeruginosa PA14 [1]
  minimum inhibitory concentration (MIC): 2 µM

## Ac-AQKLLKKFSSLKPWA [N-104:L114S]
P. aeruginosa PA14 [1]
  minimum inhibitory concentration (MIC): 2 µM

## Ac-GAFFGQGGA-NH2 [FeoB outer loop 3 synthetic peptide]
[7]
  solubility in water and organic solvents: not water, DMSO, methanol, isopropanol nor acetonitrile soluble
  solvent in which the peptide dissolved: ammonia water and acetic acid

## Ac-INIGGALQP-NH2 [FeoB outer loop 1 synthetic peptide]
[7]
  solubility in water and organic solvents: not water, DMSO, methanol, isopropanol nor acetonitrile soluble
  solvent in which the peptide dissolved: formic or acetic acid

## EDASSDSTGADPAQEAGTSKPNEE-NH2 [C-95]
FeoB
  binding of His tagged FeoB to column immobilized peptide: Neither bound
PotH
  binding of His tagged PotH to column immobilized peptide: Neither bound
thrombin
  capture of thrombin from human tears by column immobilized peptide: None bound
